Results as given in ChEMBL document CHEMBL4373706, “Discovery of Inhibitors of Aurora/PLK Targets as Anticancer Agents” (J Med Chem, 2019).
Converted amounts (≈) assume the structure as drawn.

Experiments:
[1] = Half life in Sprague-Dawley rat at 10 mg/kg, iv administered […] by LC-MS/MS analysis; format: ADME, organism-based; details: in vivo
[2] = Cmax in Sprague-Dawley rat at 50 mg/kg, po administered via gastric gavage by LC-MS/MS analysis; format: ADME, organism-based; set-up: dose 50 mg/kg, route oral; details: in vivo
[3] = Solubility of the compound in water; format: physicochemical
In short: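 Solubility of the compound measured at 25±0.2°C, separately in water and in DMSO; reported in µg/mL.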

[4] = Lipid/water partition coefficient, log D of the compound; format: physicochemical
[5] = biological target: Serine/threonine-protein kinase PLK3 (Homo sapiens, UniProt Q9H4B4); assay: Binding affinity to wild-type human partial length PLK3 (A42 to L334 residues) expressed in mammalian expression system measured after 1 hr by kinomescan method
In short: (§1)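 KINOMEscan competition binding assay. A 321-kinase panel was first screened at 10 μM compound, and binding affinities were then determined for Aurora and PLK family members.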

[6] = biological target: Serine/threonine-protein kinase PLK2 (Homo sapiens, UniProt Q9NYY3); assay: Binding affinity to wild-type human partial length PLK2 (H58 to F354 residues) expressed in mammalian expression system measured after 1 hr by kinomescan method; in short: as §1
Aurora kinase C = biological target: T1, Aurora kinase C (Homo sapiens, UniProt Q9UQB9); assay: Binding affinity to wild-type human full length AURKC (M1 to S275 residues) expressed in bacterial expression system measured after 1 hr by Kinomescan method; in short: as §1
T1 sequence (Q9UQB9 whole entry): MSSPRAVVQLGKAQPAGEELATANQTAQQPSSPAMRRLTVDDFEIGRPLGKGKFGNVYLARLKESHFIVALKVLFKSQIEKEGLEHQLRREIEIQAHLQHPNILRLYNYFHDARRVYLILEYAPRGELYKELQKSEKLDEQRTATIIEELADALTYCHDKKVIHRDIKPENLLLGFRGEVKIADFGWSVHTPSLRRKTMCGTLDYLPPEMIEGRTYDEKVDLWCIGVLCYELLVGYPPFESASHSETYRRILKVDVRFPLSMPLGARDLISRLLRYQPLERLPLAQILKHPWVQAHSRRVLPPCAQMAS

Aurora kinase A = biological target: T2, Aurora kinase A (Homo sapiens, UniProt O14965); assay: Binding affinity to wild-type human partial length AURKA (E122 to K401 residues) expressed in mammalian expression system measured after 1 hr by Kinomescan method; in short: as §1
T2 sequence (O14965 whole entry): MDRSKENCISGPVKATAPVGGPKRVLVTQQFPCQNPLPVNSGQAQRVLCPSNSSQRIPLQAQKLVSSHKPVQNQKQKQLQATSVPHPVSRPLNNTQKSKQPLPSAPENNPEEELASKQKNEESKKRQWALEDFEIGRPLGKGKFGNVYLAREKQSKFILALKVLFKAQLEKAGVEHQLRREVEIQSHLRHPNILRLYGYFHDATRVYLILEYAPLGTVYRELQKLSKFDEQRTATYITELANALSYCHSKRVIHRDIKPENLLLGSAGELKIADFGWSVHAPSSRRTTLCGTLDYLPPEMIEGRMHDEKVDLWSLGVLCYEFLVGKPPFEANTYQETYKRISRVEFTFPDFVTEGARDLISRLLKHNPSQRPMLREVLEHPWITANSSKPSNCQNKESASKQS

Aurora kinase B = Aurora kinase B (Homo sapiens, UniProt Q96GD4); assay: Binding affinity to wild-type human partial length AURKB (D25 to A303 residues) expressed in mammalian expression system measured after 1 hr by Kinomescan method; in short: as §1
HCT-116 [7] = assay: Cell cycle arrest in human HCT116 cells assessed as accumulation at G2/M phase at 5 uM measured after 24 to 48 hrs by propidium iodide staining-based flow cytometry (reference value: 3.37%); format: functional
HCT-116 [8] = assay: Cell cycle arrest in human HCT116 cells assessed as accumulation at G2/M phase at 10 uM measured after 24 to 48 hrs by propidium iodide staining-based flow cytometry (reference value: 3.37%); format: functional
HCT-116 [9] = assay: Cell cycle arrest in human HCT116 cells assessed as accumulation at G2/M phase at 1 uM measured after 24 to 48 hrs by propidium iodide staining-based flow cytometry (reference value: 3.37%); format: functional
HCT-116 [10] = assay: Induction of apoptosis in human HCT116 cells assessed as apoptotic cell population at 10 uM measured after 48 hrs by Annexin V-FITC/propidium iodide staining-based flow cytometry (reference value: 5.9%); format: functional
HCT-116 [11] = assay: Induction of apoptosis in human HCT116 cells assessed as apoptotic cell population at 5 uM measured after 48 hrs by Annexin V-FITC/propidium iodide staining-based flow cytometry (reference value: 5.9%); format: functional
HCT-116 [12] = assay: Induction of apoptosis in human HCT116 cells measured after 48 hrs by Annexin V-FITC/propidium iodide staining-based flow cytometry; format: functional, cell-based
HCT-116 [13] = assay: Induction of apoptosis in human HCT116 cells assessed as apoptotic cell population at 1 uM measured after 48 hrs by Annexin V-FITC/propidium iodide staining-based flow cytometry (reference value: 5.9%); format: functional
[14] = Half life in Sprague-Dawley rat at 50 mg/kg, po administered via gastric gavage by LC-MS/MS analysis; format: ADME, organism-based; details: in vivo
HCT-116 [15] = assay: Antiproliferative activity against human HCT116 cells measured after 48 hrs by MTT assay; format: functional, cell-based; details: HCT-116, 48 h
In short: (§2)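 Cells were exposed to a range of compound concentrations for 48 h. MTT reagent was then added and absorbance read at 490 nm. Viability was normalized to vehicle control set as 100%, from n = 3 independent experiments, and IC50 was taken from the dose–response curves.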

A549 = assay: Antiproliferative activity against human A549 cells measured after 48 hrs by MTT assay; format: functional, cell-based; details: A549, 48 h; in short: as §2
Calu-6 = assay: Antiproliferative activity against human Calu6 cells measured after 48 hrs by MTT assay; format: functional, cell-based; details: Calu-6, 48 h; in short: as §2
[16] = Cmax in Sprague-Dawley rat at 10 mg/kg, iv administered […] by LC-MS/MS analysis; format: ADME, organism-based; set-up: dose 10 mg/kg, route intravenous; details: in vivo
HCT-116 [17] = assay: Antitumor activity against human HCT116 cells xenografted in BALB/c mouse assessed as reduction in tumor size at 10 mg/kg, iv administered every 3 days for 24 days measured at 3 days interval during compound dosing relative to control; format: functional; set-up: scale not given: the % may be the effect or the level left
[18] = Toxicity in BALB/c mouse xenografted with human HCT116 cells assessed as change in body weight at 1 to 5 mg/kg, iv administered every 3 days for 24 days measured post-last dose; format: organism-based; details: in vivo
[19] = Toxicity in BALB/c mouse xenografted with human HCT116 cells assessed as change in body weight at 10 mg/kg, iv administered every 3 days for 24 days measured post-last dose; format: organism-based; details: in vivo
HCT-116 [20] = assay: Antitumor activity against human HCT116 cells xenografted in BALB/c mouse assessed as mean survival days at 5 mg/kg, iv administered every 3 days for 60 days (reference value: 25 day); format: functional
HCT-116 [21] = assay: Antitumor activity against human HCT116 cells xenografted in BALB/c mouse assessed as mean survival days at 10 mg/kg, iv administered every 3 days for 60 days (reference value: 25 day); format: functional

Chain of Serine/threonine-protein kinase PLK3 (Q9H4B4 whole entry, the tested form may be a part): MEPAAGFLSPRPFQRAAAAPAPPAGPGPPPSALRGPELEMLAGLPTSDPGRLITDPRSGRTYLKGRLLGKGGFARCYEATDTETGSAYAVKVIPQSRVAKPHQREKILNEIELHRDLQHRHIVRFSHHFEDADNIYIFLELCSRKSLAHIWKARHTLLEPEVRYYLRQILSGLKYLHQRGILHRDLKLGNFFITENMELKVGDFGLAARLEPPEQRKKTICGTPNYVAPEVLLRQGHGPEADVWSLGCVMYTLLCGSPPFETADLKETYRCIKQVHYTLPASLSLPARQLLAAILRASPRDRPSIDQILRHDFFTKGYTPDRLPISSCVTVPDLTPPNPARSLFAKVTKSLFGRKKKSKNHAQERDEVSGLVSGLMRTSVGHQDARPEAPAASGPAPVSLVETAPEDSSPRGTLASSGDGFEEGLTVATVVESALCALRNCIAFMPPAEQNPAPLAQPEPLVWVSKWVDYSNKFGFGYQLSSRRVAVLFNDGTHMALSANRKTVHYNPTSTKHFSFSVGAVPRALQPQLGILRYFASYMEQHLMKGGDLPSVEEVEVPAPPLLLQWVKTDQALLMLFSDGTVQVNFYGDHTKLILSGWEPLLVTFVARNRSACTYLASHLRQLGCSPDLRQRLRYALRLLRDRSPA
Chain of Aurora kinase B (Q96GD4 whole entry, the tested form may be a part): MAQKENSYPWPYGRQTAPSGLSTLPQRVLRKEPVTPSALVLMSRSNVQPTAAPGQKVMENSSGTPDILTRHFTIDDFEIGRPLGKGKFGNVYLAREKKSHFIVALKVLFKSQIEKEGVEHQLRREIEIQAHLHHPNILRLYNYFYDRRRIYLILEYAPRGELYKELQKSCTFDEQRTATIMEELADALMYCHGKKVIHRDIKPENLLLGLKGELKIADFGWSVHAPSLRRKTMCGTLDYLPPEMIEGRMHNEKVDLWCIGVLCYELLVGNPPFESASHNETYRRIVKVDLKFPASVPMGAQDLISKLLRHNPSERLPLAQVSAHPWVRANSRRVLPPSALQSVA
Chain of Serine/threonine-protein kinase PLK2 (Q9NYY3 whole entry, the tested form may be a part): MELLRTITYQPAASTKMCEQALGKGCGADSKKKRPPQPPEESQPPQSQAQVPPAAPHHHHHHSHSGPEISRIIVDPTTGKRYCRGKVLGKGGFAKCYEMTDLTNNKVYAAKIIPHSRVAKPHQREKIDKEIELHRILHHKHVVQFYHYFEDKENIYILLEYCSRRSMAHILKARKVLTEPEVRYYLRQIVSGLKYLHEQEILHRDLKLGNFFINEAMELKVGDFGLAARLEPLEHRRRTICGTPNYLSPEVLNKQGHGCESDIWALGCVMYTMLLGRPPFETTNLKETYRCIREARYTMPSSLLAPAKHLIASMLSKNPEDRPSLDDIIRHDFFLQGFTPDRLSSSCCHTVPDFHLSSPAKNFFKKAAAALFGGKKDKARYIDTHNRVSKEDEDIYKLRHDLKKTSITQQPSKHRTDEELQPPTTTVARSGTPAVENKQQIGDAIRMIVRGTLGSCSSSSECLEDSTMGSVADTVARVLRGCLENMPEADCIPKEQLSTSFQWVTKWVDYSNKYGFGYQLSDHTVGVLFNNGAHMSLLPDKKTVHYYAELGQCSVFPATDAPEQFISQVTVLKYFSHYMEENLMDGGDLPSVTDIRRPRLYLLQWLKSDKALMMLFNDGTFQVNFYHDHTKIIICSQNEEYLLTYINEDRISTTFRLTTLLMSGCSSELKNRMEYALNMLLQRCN

For O=C(Nc1ccc2cc(C(=O)Nc3nccs3)ccc2c1)c1ccc(Cl)c(Cl)c1, the half-life [1] was 16.2 h, the Cmax [2] was 25.1 µg/mL and the solubility [3] was 9.6 µg/mL (≈ 21.7 µM). The logD [4] was 4.8, the Kd [5] was 0.456 µM and the Kd [6] was 0.272 µM. The Kd (Aurora kinase C) was 0.289 µM, the Kd (Aurora kinase A) was 0.023 µM and the Kd (Aurora kinase B) was 0.078 µM. It also gave an Activity (HCT-116 [7]) of 10.06%, an Activity (HCT-116 [8]) of 29.66% and an Activity (HCT-116 [9]) of 7.51%. For the same molecule, the Activity (HCT-116 [10]) was 91.4%, the Activity (HCT-116 [11]) was 61.7% and the Activity (HCT-116 [12]) was “Dose-dependent effect”. The Activity (HCT-116 [13]) was 41.1%, the half-life [14] was 11.8 h and the IC50 (HCT-116 [15]) was 0.4 µM. For the same molecule, the IC50 (A549) was 11.6 µM, the IC50 (Calu-6) was 5.3 µM and the Cmax [16] was 78.5 µg/mL. The Activity (HCT-116 [17]) was 75%, the Activity [18] was “Non-Toxic” and the Activity [19] was “Toxic”. The MSD (HCT-116 [20]) was 45 days and the MSD (HCT-116 [21]) was greater than 20 days.
